Results collected from several papers.
Lines come from different studies, so protocols differ.
Effect on: thermal stability
Method: DSF
DCLK1: Serine/threonine-protein kinase DCLK1 (DCLK1, Homo sapiens, UniProt O15075)
lecA: PA-I galactophilic lectin (lecA, Pseudomonas aeruginosa, UniProt Q05097)
GAK: Cyclin-G-associated kinase (GAK, Homo sapiens, UniProt O14976)
SIRT2: NAD-dependent protein deacetylase sirtuin-2 (SIRT2, Homo sapiens, UniProt Q8IXJ6)

Cn1c2c(c3ccc(Cl)c(Cl)c31)C(C#N)C1(CCCC1)NC2=O (centres unmarked) — ΔTm (DCLK1; 10 µM): 0 °C
Cc1ccc(O)c(O)c1 — ΔTm (lecA; 4 mM): -11 °C
FC(F)(F)c1ccc2nccc(Nc3cccc(I)c3)c2c1 — ΔTm (GAK; 10 µM): 2.6 °C
Cn1c2c(c3ccc(Cl)c(Cl)c31)C(C#N)C(C)(C)NC2=O (centres unmarked) — ΔTm (DCLK1; 10 µM): 0.4 °C
Cc1ccc(Cn2cc(COc3cccc(Cc4cnc(NC(=O)CSc5nc(C)cc(C)n5)s4)c3)nn2)cc1 — ΔTm (SIRT2; 25 µM): 5.35 °C
O=C(c1ccccc1)c1ccc(O)c(O)c1 — ΔTm (lecA; 4 mM): 0.4 °C
COc1ccc2nccc(Nc3cc(OC)c(OC)c(OC)c3)c2c1 — ΔTm (GAK; 10 µM): 6 °C
COCCn1cc(COc2cccc(Cc3cnc(NC(=O)CSc4nc(-c5ccccc5)cc(-c5ccccc5)n4)s3)c2)nn1 — ΔTm (SIRT2; 25 µM): 1.4 °C
